Experimental data pooled from the literature.
Protocols differ between the studies behind these lines.
Target: MAP/microtubule affinity-regulating kinase 3 (MARK3, Homo sapiens, UniProt P27448)

| Structure (SMILES) | observed | mode | method | concentration | measurement | result |
| --- | --- | --- | --- | --- | --- | --- |
| FC(F)(F)Oc1cccc(-c2cnc3ccc(-c4ccncc4)nn23)c1 | enzyme activity | inhibitor | radiometric | 5 µM | activity vs control | 95% |
| CCS(=O)(=O)c1cc2cc(C[C@](O)(CC(C)(C)c3ccc(F)cc3C(N)=O)C(F)(F)F)[nH]c2cn1 | cell-free assay | – | competition with immobilised ligand | 1 µM | remaining binding | 100% |
| CCCCNc1ncc2c(-c3ccc(F)cc3)nn(C[C@H]3CC[C@H](N)CC3)c2n1 | target engagement in cells | inhibitor | chemoproteomics | 20 mM | inhibition | 33.9% |
| COc1cc(Nc2cnc(C#N)c(O[C@H](C)CN(C)C)n2)ncc1-c1cnn(C)c1 | enzyme activity | inhibitor | radiometric | 10 µM | remaining activity | 69% |
| O=C(NCCCNc1nc(Nc2cccc(NC(=O)N3CCCC3)c2)ncc1I)c1cccs1 | enzyme activity | inhibitor | radiometric | 1 µM | remaining activity | -4% |
| CSc1cccnc1N1CCN(Cc2nc3ccccc3[nH]2)CC1 | cell-free assay | – | competition with immobilised ligand | 1 µM | remaining binding | 98% |
| Cc1nn(CC(F)(F)F)cc1Nc1nccc(NCc2ccc(S(N)(=O)=O)cc2)n1 | enzyme activity | inhibitor | radiometric | 1 µM | remaining activity | 122% |
| Oc1ccc(-c2nc(-c3ccncc3)c(-c3ccc(F)cc3)[nH]2)cc1 | cell-free assay | – | – | 0.5 µM | remaining signal | 105% |
| CCCS(=O)(=O)Nc1ccc(F)c(C(=O)c2c[nH]c3ncc(-c4ccc(Cl)cc4)cc23)c1F | enzyme activity | inhibitor | – | 1 µM | inhibition | < 10% |
| O=C(Nc1cnc(Oc2ccc(F)cc2)nc1)N1CCc2ncccc2[C@@H]1c1ccc(F)cc1 | cell-free assay | – | competition with immobilised ligand | 1 µM | remaining binding | 100% |
| Nc1ncnc2occ(-c3ccc(NC(=O)Nc4cc(C(F)(F)F)ccc4F)cc3)c12 | cell-free assay | inhibitor | – | 20 µM | remaining signal | 15% |
| Cc1nn(CC(F)(F)F)cc1Nc1ncc(Br)c(NCCCNC(=O)C2CCC2)n1 | enzyme activity | inhibitor | radiometric | 1 µM | remaining activity | 35% |
| CCC(=N\O)/C(C)=C/c1ccc(F)cc1 | cell-free assay | – | competition with immobilised ligand | 1 µM | remaining binding | 86% |
| NS(=O)(=O)c1ccc(CNc2ccnc(Nc3cccc(CN4CCOCC4)c3)n2)cc1 | enzyme activity | inhibitor | radiometric | 1 µM | remaining activity | 113% |
| Cc1cc(NC(=O)c2cccc(S(F)(F)(F)(F)F)c2)cc(-n2ccn3nc(-c4cccnc4)cc23)c1 | cell-free assay | – | competition with immobilised ligand | 1 µM | remaining binding | 100% |
| N#CCCc1ccc2c(c1)-c1[nH]c3ccc([N+](=O)[O-])cc3c1CC(=O)N2 | cell-free assay | – | – | 0.5 µM | remaining signal | 67.3% |
| CNc1cccc2cc(C(=O)Nc3ccc(C(=O)O)cc3)c(=O)[nH]c12 | enzyme activity | inhibitor | – | 10 µM | inhibition | -10% |
| O=C(NCCCNc1nc(Nc2cccc(NC(=O)N3CCCC3)c2)ncc1Br)C1CCC1 | enzyme activity | inhibitor | radiometric | 1 µM | remaining activity | -3% |
| C[C@H](NC(=O)c1cnc2n1[C@](C)(Cc1ccc(C#N)cc1)C(=O)N2c1cc(Cl)c(F)c(Cl)c1)C(=O)NC1(c2ccccn2)CC1 | cell-free assay | – | competition with immobilised ligand | 1 µM | remaining binding | 92% |
| O=C(Nc1cccc(Nc2ncc(Br)c(NCCc3cnc[nH]3)n2)c1)N1CCCC1 | enzyme activity | inhibitor | radiometric | 1 µM | remaining activity | -1% |
| COc1cc2ncnc(Nc3ccc(Oc4ccccc4)c(C)c3C)c2cc1OC | enzyme activity | inhibitor | – | 1 µM | inhibition | -4% |
